Reference: ChEMBL document CHEMBL4020832, “Development of (6 R)-2-Nitro-6-[4-(trifluoromethoxy)phenoxy]-6,7-dihydro-5 H-imidazo[2,1- b][1,3]oxazine (DNDI-8219): A New Lead for Visceral Leishmaniasis” (J Med Chem, 2018)

Assays:
Liver [1] = assay: Metabolic stability in CD-1 mouse liver microsomes assessed as parent compound remaining at 1 uM after 1 hr; format: ADME, microsome
[2] = AUClast in golden Syrian hamster at 2 mg/kg, iv after 24 to 48 hrs by LC-MS/MS analysis; format: ADME, organism-based, Mesocricetus auratus; conditions: in vivo
How it was run: (§1)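 Fasted female golden Syrian hamsters. IV dose was 2 mg/kg as a solution in 20% NMP and 40% PEG-400 in citrate buffer (pH 3). Oral dosing at 40–50 mg/kg used PEG-400 as vehicle. Plasma was quantified by LC–MS/MS. AUClast was taken to the last time point (24 or 48 h).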

[3] = Initial concentration in golden Syrian hamster at 2 mg/kg, iv by LC-MS/MS analysis; format: ADME, organism-based, Mesocricetus auratus; conditions: in vivo
How it was run: (§2)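 Fasted female golden Syrian hamsters given 2 mg/kg iv as a solution in 20% NMP and 40% PEG-400 in citrate buffer pH 3. Plasma concentrations determined by LC–MS/MS to derive PK parameters.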

Liver [4] = assay: Metabolic stability in human liver microsomes assessed as parent compound remaining at 1 uM after 1 hr; format: ADME, microsome
[5] = Volume of distribution at steady state in golden Syrian hamster at 2 mg/kg, iv by LC-MS/MS analysis; format: ADME, organism-based, Mesocricetus auratus; conditions: in vivo, read-out: Vdss; how it was run: as §2
[6] = Half life in golden Syrian hamster at 40 mg/kg, po by LC-MS/MS analysis; format: ADME, organism-based, Mesocricetus auratus; conditions: in vivo
[7] = Clearance in golden Syrian hamster at 2 mg/kg, iv by LC-MS/MS analysis; format: ADME, organism-based, Mesocricetus auratus; conditions: in vivo
[8] = Cmax in golden Syrian hamster at 40 mg/kg, po by LC-MS/MS analysis; format: ADME, organism-based, Mesocricetus auratus; design: dose 40 mg/kg, route oral; conditions: in vivo; how it was run: as §1
[9] = AUClast in golden Syrian hamster at 40 mg/kg, po after 24 to 48 hrs by LC-MS/MS analysis; format: ADME, organism-based, Mesocricetus auratus; conditions: in vivo; how it was run: as §1
Syrian golden hamster = assay: Oral bioavailability in golden Syrian hamster at 40 mg/kg by LC-MS/MS analysis; format: ADME, organism-based, Mesocricetus auratus; conditions: in vivo
[10] = Tmax in golden Syrian hamster at 40 mg/kg, po by LC-MS/MS analysis; format: ADME, organism-based, Mesocricetus auratus; conditions: in vivo
[11] = Half life in golden Syrian hamster at 2 mg/kg, iv by LC-MS/MS analysis; format: ADME, organism-based, Mesocricetus auratus; conditions: in vivo; how it was run: as §1
[12] = Metabolic stability in hamster liver microsomes assessed as parent compound remaining at 1 uM after 1 hr; format: ADME, microsome; conditions: read-out: Stability
Liver [13] = assay: Metabolic stability in CD-1 mouse liver microsomes assessed as parent compound remaining at 0.5 uM after 0.5 hr; format: ADME, microsome
[14] = Metabolic stability in hamster liver microsomes assessed as parent compound remaining at 0.5 uM after 0.5 hr; format: ADME, microsome; conditions: read-out: Stability
Liver [15] = assay: Metabolic stability in human liver microsomes assessed as parent compound remaining at 0.5 uM after 0.5 hr; format: ADME, microsome
[16] = AUClast in Swiss albino mouse at 1 mg/kg, iv after 24 to 48 hrs by LC-MS/MS analysis; format: ADME, organism-based; conditions: in vivo
[17] = Initial concentration in Swiss albino mouse at 1 mg/kg, iv by LC-MS/MS analysis; format: ADME, organism-based; conditions: in vivo
How it was run: (§3)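 Male Swiss albino mice given 1 mg/kg iv in 20% NMP/40% PEG-400 in 100 mM citrate buffer pH 3. Plasma sampled at 0.083, 0.25, 0.5, 1, 2, 4, 6, 8, 10, 24 and 48 h. Levels measured by LC–MS/MS; noncompartmental PK parameters.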

Mus musculus [18] = assay: (§4) Half life in Swiss albino mouse at 1 mg/kg, iv by LC-MS/MS analysis; format: ADME, organism-based; conditions: in vivo
[19] = Volume of distribution at steady state in Swiss albino mouse at 1 mg/kg, iv by LC-MS/MS analysis; format: ADME, organism-based; conditions: in vivo, read-out: Vdss; how it was run: as §3
[20] = Tmax in Swiss albino mouse at 25 mg/kg, po by LC-MS/MS analysis; format: ADME, organism-based; conditions: in vivo
How it was run: (§5)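 Male Swiss albino mice dosed orally at 25 mg/kg as a suspension in 0.5% CMC/0.08% Tween 80 in water. Plasma sampled 0.25–48 h, analysed by LC–MS/MS. F from dose-normalized AUClast against a 1 mg/kg iv dose.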

Mus musculus [21] = assay: Oral bioavailability in Swiss albino mouse at 25 mg/kg by LC-MS/MS analysis; format: ADME, organism-based; conditions: in vivo; how it was run: as §5
[22] = AUClast in Swiss albino mouse at 25 mg/kg, po after 24 to 48 hrs by LC-MS/MS analysis; format: ADME, organism-based; conditions: in vivo
[23] = Cmax in Swiss albino mouse at 25 mg/kg, po by LC-MS/MS analysis; format: ADME, organism-based; design: dose 25 mg/kg, route oral; conditions: in vivo
[24] = Clearance in Swiss albino mouse at 1 mg/kg, iv by LC-MS/MS analysis; format: ADME, organism-based; conditions: in vivo
[25] = as §4; format: ADME, organism-based; conditions: Swiss albino, in vivo
Mus musculus [26] = assay: Tmax in Swiss albino mouse at 40 mg/kg, po by LC-MS/MS analysis; format: ADME, organism-based; conditions: in vivo
Mus musculus [27] = assay: Cmax in Swiss albino mouse at 40 mg/kg, po by LC-MS/MS analysis; format: ADME, organism-based; design: dose 40 mg/kg, route oral; conditions: in vivo
[28] = Half life in Swiss albino mouse at 40 mg/kg, po by LC-MS/MS analysis; format: ADME, organism-based; conditions: in vivo
Mus musculus [29] = assay: AUClast in Swiss albino mouse at 40 mg/kg, po after 24 to 48 hrs by LC-MS/MS analysis; format: ADME, organism-based; conditions: in vivo

Compound	Stability (Liver [1]) [%]	Stability (Liver [4]) [%]	remaining at 1 h, 1 µM [12] [%]	Stability (Liver [13]) [%]	remaining at 0.5 h, 0.5 µM [14] [%]	Stability (Liver [15]) [%]	further results
O=[N+]([O-])c1cn2c(n1)OC[C@H](OCc1ccc(-c3ccc(F)cc3F)cn1)C2	57	59	5.2				AUC(0-t) [2]: 480 ng·h/mL; C0 [3]: 930 ng/mL; Vd [5]: 4 L/kg; half-life [6]: 0.83 h; clearance [7]: 63 mL/min/kg; Cmax [8]: 1900 ng/mL; AUC(0-t) [9]: 3950 ng·h/mL; F (Syrian golden hamster): 37%; Tmax [10]: 0.75 h; half-life [11]: 0.83 h
O=[N+]([O-])c1cn2c(n1)OC[C@H](OCc1ncccc1-c1ccc(OC(F)(F)F)cc1)C2	0.2	8					
O=[N+]([O-])c1cn2c(n1)OC[C@@H](OCc1ccc(-c3ccc(OC(F)F)cc3)cn1)C2				88	59	92	
O=[N+]([O-])c1cn2c(n1)OC[C@@H](OCc1cccc(-c3ccc(F)cc3)n1)C2				74		96	
O=[N+]([O-])c1cn2c(n1)OC[C@H](OCc1cccnc1-c1ccc(OC(F)(F)F)cc1)C2	44	35	3				
O=[N+]([O-])c1cn2c(n1)OCC(COc1ccc(OC(F)(F)F)cc1)C2 (stereo unspecified)				88	70	78	AUC(0-t) [16]: 1250 ng·h/mL; C0 [17]: 340 ng/mL; t1/2 (Mus musculus [18]): 2 h; Vd [19]: 2.5 L/kg; Tmax [20]: 1 h; F (Mus musculus [21]): 50%; AUC(0-t) [22]: 15700 ng·h/mL; Cmax [23]: 1500 ng/mL; clearance [24]: 13 mL/min/kg
O=[N+]([O-])c1cn2c(n1)OCC(COc1ccc(-c3ccc(OC(F)(F)F)cc3)nc1)C2 (stereo unspecified)				96	88		C0 [17]: 750 ng/mL; half-life [25]: 20 h; Vd [19]: 1.9 L/kg; Tmax [20]: 10 h; F (Mus musculus [21]): 11%; Cmax [23]: 870 ng/mL; clearance [24]: 1.2 mL/min/kg
O=[N+]([O-])c1cn2c(n1)OC[C@H](NCc1ccc(OC(F)(F)F)cc1)C2	61		7.5				
CC1(C)Oc2nc([N+](=O)[O-])cn2CC1OCc1ccc(OC(F)(F)F)cc1 (stereo unspecified)	72	92					
O=C(N[C@H]1COc2nc([N+](=O)[O-])cn2C1)c1cccc(OC(F)(F)F)c1			59				
O=[N+]([O-])c1cn2c(n1)OC[C@H](OCc1ccc(-c3ccc(OC(F)(F)F)cc3F)cn1)C2	40	27	10	79	69	75	Tmax (Mus musculus [26]): 3.3 h; Cmax (Mus musculus [27]): 32000 ng/mL; AUC(0-t) [2]: 1890 ng·h/mL; C0 [3]: 940 ng/mL; Vd [5]: 4.2 L/kg; half-life [6]: 3.9 h; half-life [28]: 6.1 h; clearance [7]: 18 mL/min/kg; Cmax [8]: 4200 ng/mL; AUC(0-t) [9]: 26700 ng·h/mL; F (Syrian golden hamster): 74%; Tmax [10]: 2 h; AUClast (Mus musculus [29]): 265000 ng·h/mL; half-life [11]: 3.9 h
O=[N+]([O-])c1cn2c(n1)OC[C@@H](OCc1ccc(OC(F)(F)F)cc1)C2 [PRETOMANID]		82					
O=[N+]([O-])c1cn2c(n1)OC[C@@H](OCc1ccc(-c3ccc(OC(F)(F)F)cc3Cl)cn1)C2				100	75	73	
O=[N+]([O-])c1cn2c(n1)OC[C@H](OCc1ccc(OC(F)(F)F)cc1)C2	86				31		
O=[N+]([O-])c1cn2c(n1)OC[C@H](OCc1ccc(-c3ccc(F)cc3)cn1)C2	66	58	10	77	37	85	
